Reference: ChEMBL document CHEMBL1142018, “Discovery and SAR of new benzazepines as potent and selective 5-HT(2C) receptor agonists for the treatment of obesity” (Bioorg Med Chem Lett, 2005)

Columns and labels:
[1] = target: T1, 5-hydroxytryptamine receptor 2A (Homo sapiens, UniProt P28223); experiment: Percentage maximum response relative to serotonin towards 5-hydroxytryptamine 2A receptor in HEK293 cells; assay type: functional, cell-based
Outline: (§1)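 Functional agonism at human 5-HT2A, 5-HT2B or 5-HT2C receptors (the 2C as the INI isoform). Receptors were transiently transfected into HEK-293 cells, and the read-out was [³H]phosphoinositol turnover.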

[2] = target: T1, 5-hydroxytryptamine receptor 2A; experiment: Effective concentration towards 5-hydroxytryptamine 2A receptors transfected in HEK293 cells was determined by measuring [3H]phosphoinositol release; assay type: functional, cell-based; outline: as §1
[3] = target: T2, 5-hydroxytryptamine receptor 2C (Homo sapiens) (UniProt P28335); experiment: Percentage maximum response relative to serotonin towards 5-hydroxytryptamine 2C receptor in HEK293 cells; assay type: functional, cell-based; outline: as §1
T2 sequence (whole entry): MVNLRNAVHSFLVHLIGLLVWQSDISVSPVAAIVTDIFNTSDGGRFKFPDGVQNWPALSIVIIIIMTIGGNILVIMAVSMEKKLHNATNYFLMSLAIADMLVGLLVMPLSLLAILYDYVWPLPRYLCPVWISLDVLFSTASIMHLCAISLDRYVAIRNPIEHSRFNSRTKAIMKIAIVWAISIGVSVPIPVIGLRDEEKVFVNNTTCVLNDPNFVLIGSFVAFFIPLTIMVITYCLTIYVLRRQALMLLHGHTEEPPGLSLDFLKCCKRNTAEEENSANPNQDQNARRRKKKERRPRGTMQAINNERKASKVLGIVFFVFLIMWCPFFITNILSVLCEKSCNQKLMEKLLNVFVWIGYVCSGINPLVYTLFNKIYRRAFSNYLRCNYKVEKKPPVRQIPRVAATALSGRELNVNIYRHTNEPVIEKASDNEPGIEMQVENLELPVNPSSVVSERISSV

[4] = target: T3, 5-hydroxytryptamine receptor 2B (Homo sapiens, UniProt P41595); experiment: Effective concentration towards 5-hydroxytryptamine 2B receptors transfected in HEK293 cells was determined by measuring [3H]phosphoinositol release; assay type: functional, cell-based; outline: as §1
[5] = target: T4, 5-hydroxytryptamine receptor 2C (Homo sapiens, UniProt P28335); experiment: Effective concentration towards 5-hydroxytryptamine 2C receptors transfected in HEK293 cells was determined by measuring [3H]phosphoinositol release; assay type: functional, cell-based; outline: as §1
T4 sequence (P28335 whole entry): T2 sequence (whole entry)

[6] = target: T3, 5-hydroxytryptamine receptor 2B; experiment: Percentage maximum response relative to serotonin towards 5-hydroxytryptamine 2B receptor in HEK293 cells; assay type: functional, cell-based; outline: as §1
Rattus norvegicus = experiment: Effect on food intake after 6 hr of injection of compound by oral gavage and compared to vehicle control rats (n = 8); decreased food intake by range 10-40 mg/kg; assay type: functional
[7] = target: T3, 5-hydroxytryptamine receptor 2B; experiment: Percentage maximum response relative to serotonin towards 5-hydroxytryptamine 2B receptor at 10 uM concentration in HEK293 cells; assay type: functional, cell-based
[8] = Rattus norvegicus, po, 6 h, read-out: ED50

T1 sequence (P28223 whole entry, canonical isoform): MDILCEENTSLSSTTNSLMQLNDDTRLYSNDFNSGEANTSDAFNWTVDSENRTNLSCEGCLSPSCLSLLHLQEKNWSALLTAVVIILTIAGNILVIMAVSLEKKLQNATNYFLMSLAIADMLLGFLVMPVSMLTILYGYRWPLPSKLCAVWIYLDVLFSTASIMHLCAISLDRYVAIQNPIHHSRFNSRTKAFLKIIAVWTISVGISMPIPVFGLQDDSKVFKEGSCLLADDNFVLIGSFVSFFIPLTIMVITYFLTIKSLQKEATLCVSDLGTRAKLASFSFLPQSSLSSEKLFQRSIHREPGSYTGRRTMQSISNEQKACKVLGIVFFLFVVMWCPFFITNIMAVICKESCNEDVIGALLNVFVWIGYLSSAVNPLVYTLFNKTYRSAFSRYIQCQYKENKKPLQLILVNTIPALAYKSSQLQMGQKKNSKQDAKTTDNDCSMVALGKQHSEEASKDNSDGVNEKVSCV
T3 sequence (P41595 whole entry): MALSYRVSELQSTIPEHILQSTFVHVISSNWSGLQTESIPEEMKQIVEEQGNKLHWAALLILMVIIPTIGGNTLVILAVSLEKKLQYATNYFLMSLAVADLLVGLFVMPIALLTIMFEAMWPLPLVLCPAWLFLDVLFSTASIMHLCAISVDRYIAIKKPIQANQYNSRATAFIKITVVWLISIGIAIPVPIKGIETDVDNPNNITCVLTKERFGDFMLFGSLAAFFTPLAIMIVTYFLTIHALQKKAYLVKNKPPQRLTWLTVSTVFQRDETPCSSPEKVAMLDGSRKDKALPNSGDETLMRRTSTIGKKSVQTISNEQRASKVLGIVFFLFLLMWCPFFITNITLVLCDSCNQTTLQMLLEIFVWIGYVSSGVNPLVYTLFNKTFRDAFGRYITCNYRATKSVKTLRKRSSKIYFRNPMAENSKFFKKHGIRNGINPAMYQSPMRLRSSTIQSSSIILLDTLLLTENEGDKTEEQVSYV

| Compound | EC50 ([2]; read-out: EC50) [nM] | EC50 ([4]; read-out: EC50) [nM] | EC50 [5] [nM] | further results |
| --- | --- | --- | --- | --- |
| Clc1ccc2c(c1)CCNCC2 | 90 | 1000 | 12 | Maximum response [1]: 100%; Maximum response [3]: 85%; Maximum response [6]: 100% |
| CC1CNCCc2ccc(Br)cc21 (configuration not stated) | 510 | 1500 | 12 |  |
| CC1CNCCc2ccc(Cl)c(Cl)c21 (configuration not stated) | 220 | 1800 | 6 | ED50 (Rattus norvegicus; [8]): 40 mg/kg |
| CC1CNCCc2ccc(C(F)(F)F)cc21 (configuration not stated) | 100 | 380 | 7 | ED50 (Rattus norvegicus; [8]): 40 mg/kg |
| COc1ccc2c(c1)CCNCC2C (configuration not stated) | > 10000 |  | 2000 | EC50 ([4]; hek293): Not Active |
| CC1CNCCc2c(Cl)cccc21 (configuration not stated) | > 5000 | > 5000 | 860 |  |
| CC1CNCCc2ccc(Cl)c(F)c21 (configuration not stated) | 840 | > 10000 | 22 | ED50 (Rattus norvegicus; [8]): 40 mg/kg |
| C[C@H]1CNCCc2ccc(Cl)c(Cl)c21 | 2400 | > 10000 | 230 | Maximum response [1]: 100%; Maximum response [3]: 85% |
| CC1CNCCc2cc(Cl)c(Cl)cc21 (configuration not stated) | 16 | 78 | 4 | ED50 (Rattus norvegicus; [8]): 40 mg/kg |
| C[C@@H]1CNCCc2ccc(Cl)c(Cl)c21 | 135 |  | 3 | Maximum response [1]: 35%; Maximum response [3]: 90%; Maximum response [7]: 25% |
| COc1cc2c(cc1Br)[C@H](C)CNCC2 | 30 | 30 | 5 |  |
| COc1ccc2c(c1)C(C)CNCC2 (configuration not stated) | 940 | 780 | 420 |  |
| CC1CNCCc2cc(OCc3ccccc3)c(Br)cc21 (configuration not stated) | 22 | > 10000 | 56 |  |
| C[C@H]1CNCCc2ccc(Cl)cc21 |  |  |  | Maximum response [1]: 70%; Maximum response [3]: 100%; Maximum response [6]: 100% |
| COc1cc2c(cc1Br)CCNCC2 | 100 | 400 | 8 |  |
| CC1CNCCc2cc(Cl)ccc21 (configuration not stated) | 150 | 530 | 35 |  |
| C[C@@H]1CNCCc2ccc(Cl)cc21 |  |  |  | Maximum response [1]: 70%; Maximum response [3]: 100%; Maximum response [6]: 100% |

| Compound | EC50 ([2]; read-out: EC50) [nM] | EC50 ([4]; read-out: EC50) [nM] | EC50 [5] [nM] | further results |
| --- | --- | --- | --- | --- |
| CC(C)Oc1cc2c(cc1Br)C(C)CNCC2 (configuration not stated) | 97 | 230 | 68 |  |
| CC1CNCCc2cccc(Cl)c21 (configuration not stated) | > 5000 | > 5000 | 930 |  |
| CC1CNCCc2cc(F)c(Cl)cc21 (configuration not stated) | 72 | 360 | 7 | ED50 (Rattus norvegicus; [8]): 40 mg/kg |
| COc1cc2c(cc1Br)C(C(C)C)CNCC2 (configuration not stated) |  | 1000 | 160 | EC50 ([2]; hek293): Not Active |
| CCC1CNCCc2cc(OC)c(Br)cc21 (configuration not stated) | 100 | 40 | 11 |  |
| CC1CNCCc2ccc(F)cc21 (configuration not stated) | 1600 | > 10000 | 410 |  |
| CC1CNCCc2ccccc21 (configuration not stated) | 1600 | > 5000 | 340 |  |
| COc1cc2c(cc1Br)[C@@H](C)CNCC2 | 80 | 220 | 3 |  |
| COc1cc2c(cc1Cl)C(C)CNCC2 (configuration not stated) | 80 | 140 | 11 | ED50 (Rattus norvegicus; [8]): 40 mg/kg |
| CC1CNCCc2ccc(Cl)cc21 (configuration not stated) |  |  |  | ED50 (Rattus norvegicus; [8]): 40 mg/kg |
| CC1CNCCc2c(Cl)cc(Cl)cc21 (configuration not stated) | 170 | 840 | 20 |  |
| COc1cc2c(cc1I)C(C)CNCC2 (configuration not stated) | 61 | 64 | 2 | ED50 (Rattus norvegicus): 40 mg/kg |
| CCOc1cc2c(cc1Br)C(C)CNCC2 (configuration not stated) | 110 | 180 | 28 |  |
| COc1cc2c(cc1C(F)(F)F)C(C)CNCC2 (configuration not stated) | 42 | 130 | 4 |  |
| CC1CNCCc2cc(O)c(Br)cc21 (configuration not stated) | 63 | 190 | 3 |  |
| COc1cc2c(cc1Br)C(C)CNCC2 (configuration not stated) | 80 | 100 | 5 | ED50 (Rattus norvegicus; [8]): 40 mg/kg |
